# KCNK3 inh: human KCNK3 channel inhibition, primary screen; O14649; CHO-KCNK3 thallium flux, FluxOR fluorescence; hits give low values; B-score at 10 µM; actives 0.84% (n = 340,000);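 active means B-score under library mean minus 4 SD, starting fluorescence ratio at most library mean plus 5 SD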;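 further: more negative B-score means stronger inhibition of thallium flux through KCNK3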
# Kir21 inh: blocks the mouse Kir2.1 inward-rectifier potassium channel | P35561 | HEK293-Kir2.1, FluxOR thallium flux fluorescence; hits give low values | B-score at 10 µM | actives 0.85% (n = 310,000) | AID 1672;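 active means fluorescence ratio B-score at or below minus 3 SD of library scores, with starting-brightness B-score within 2 SD, cut at about -4.2 in these data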;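 further: channel flux triggered by added potassium and thallium sulfate stimulus; B-score of peak minus minimum fluorescence over baseline after thallium stimulus; more negative B-score means stronger Kir2.1 block with less thallium influx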
# KCNQ1 pot: potentiates or activates the human KCNQ1 potassium channel. B-score at 10 µM. CHO-K1 KCNQ1, thallium flux FluxOR fluorescence; hits give high values. P51787. actives 0.35% (n = 310,000);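 active means fluorescence ratio B-score, a plate-corrected score, at least three library SD, with initial intensity B-score within 5 SD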
# Target sequence (P51787 whole entry, looked up): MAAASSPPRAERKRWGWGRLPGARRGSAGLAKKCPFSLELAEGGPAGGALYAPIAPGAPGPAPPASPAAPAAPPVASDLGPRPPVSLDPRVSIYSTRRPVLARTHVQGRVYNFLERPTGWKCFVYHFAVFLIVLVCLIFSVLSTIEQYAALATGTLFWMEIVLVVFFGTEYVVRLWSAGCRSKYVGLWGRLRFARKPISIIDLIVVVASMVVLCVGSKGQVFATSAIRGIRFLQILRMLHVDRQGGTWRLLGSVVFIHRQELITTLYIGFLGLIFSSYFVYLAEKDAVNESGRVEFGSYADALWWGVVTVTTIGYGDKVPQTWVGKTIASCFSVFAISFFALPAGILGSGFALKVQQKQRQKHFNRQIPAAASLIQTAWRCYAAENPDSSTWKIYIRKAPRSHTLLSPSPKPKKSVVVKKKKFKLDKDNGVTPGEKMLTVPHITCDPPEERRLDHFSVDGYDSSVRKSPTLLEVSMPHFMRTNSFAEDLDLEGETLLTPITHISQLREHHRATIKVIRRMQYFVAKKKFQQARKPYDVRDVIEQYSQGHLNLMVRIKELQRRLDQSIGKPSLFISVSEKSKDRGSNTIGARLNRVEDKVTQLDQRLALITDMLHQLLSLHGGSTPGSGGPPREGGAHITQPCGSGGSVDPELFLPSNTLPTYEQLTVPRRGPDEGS
#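 System: CHO-K1 cells stably expressing KCNQ1 / Medium: assay buffer for compound exposure, DMSO matched across wells / Reagent: thallium- and potassium-containing depolarizing buffer / Compound: one concentration, matched DMSO / Incubation: 20 min compound pretreatment at room temperature / Measured by: kinetic FluxOR fluorescence, 10 s baseline plus 110 s post-stimulus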
# KCNK9 inh: inhibitors of human KCNK9 two-pore domain potassium channel; B-score at 10 µM; HEK293 KCNK9, FluxOR thallium flux fluorescence; hits give low values; Q9NPC2; actives 1.2% (n = 310,000);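 active means ratio B-score over 3 SD below the library mean, with starting fluorescence within 5 SD of its mean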;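 further: negative B-score means less thallium flux so channel inhibition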
# hERG protect: shields human hERG channel from block by proarrhythmic agents. CHO-hERG, FluxOR thallium flux, dofetilide IC70 present. activation (rescue from dofetilide block), less the hit threshold, % at 10 µM. actives 0.51% (n = 310,000). AID 1511;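 active means activation above the mean of controls blocked by dofetilide plus 5 SD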;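 further: thallium influx through hERG after potassium depolarization seen as dye fluorescence rise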
# KCNQ1 block: human KCNQ1 channel inhibition; B-score at 10 µM; CHO-K1 KCNQ1, FluxOR thallium flux fluorescence; hits give high values; actives 1.3% (n = 310,000); P51787;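 active means compounds whose thallium flux B-score, printed positive for inhibition, exceeds three library SD while starting fluorescence stays within three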;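 further: channel opened by potassium depolarization with thallium stimulus after 20 min compound exposure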
# The depositor's hits bear a star; i = inactive; · = no result given. The list is not random: actives were taken first. Their share in the collection is about 3.7%.
SMILES,KCNK3 inh,Kir21 inh,KCNQ1 pot,KCNK9 inh,hERG protect,KCNQ1 block
Cc1c(Cl)cccc1NC(=S)N1CCCN(Cc2ccc(F)cc2)C1,i,-6.2*,i,i,-7,i
Cc1cc(C)nc(SCc2ccc(C(=O)N/N=C/c3ccco3)cc2)n1,i,-4.3*,i,i,-8,i
Cc1ccccc1-c1cccc([C@@H]2C[C@H]3[C@H](CON3C)CN2S(=O)(=O)c2ccccc2C)c1,i,·,·,·,·,·
N=c1n(CCO)c2ccccc2n1CCOc1ccc(Cl)cc1Cl,i,-4.4*,i,i,-8,i
COc1ccc(C(OC(=O)c2ccco2)C(=O)NC(C)(C)C)cc1OC (stereo not given),i,·,·,·,·,·
CCCCOc1ccccc1NC(=O)Cn1c(-c2nonc2N)nc2ccccc21,-8.8*,-0.93,i,i,-9,i
CCN1CC=C2C(C#N)=C(N)C(C#N)(C#N)C(c3cc(Cl)ccc3Cl)C2C1 (stereo not given),-10*,-3.6,i,i,-12,12*
COc1ccc(/C=C2\C(=O)c3ccccc3OC2c2ccccc2)cc1 (stereo not given),i,0.33,i,-6.7*,-6,i
CC(=Nc1cccc(C)c1)c1sc2ccccc2c1O,i,-1.2,i,-7*,-2,i
COc1ccc(Cl)cc1NC(=S)Nc1ccccc1C,i,1.3,i,i,-8,i
O=C1c2cccc3c([N+](=O)[O-])ccc(c23)C(=O)N1c1ccc(Cl)cn1,i,-5*,i,i,-19,7*
COc1ccc(NC(=O)c2ccc(S(=O)(=O)N3CC(C)CC(C)C3)cc2)cc1S(N)(=O)=O (stereo not given),i,·,·,·,·,·
CC[C@H](C)/C=C/C1=CC2=C(Cl)C(=O)[C@@]3(C)OC(=O)C(C(=O)[C@H](C)[C@@H](C)O)=C3C2=CO1,i,-0.61,i,i,-30,6*
O=C(CSc1nc2nn(-c3ccccc3)c(=O)c-2c2n1CCCCC2)c1ccc(OC(F)F)cc1,i,·,·,·,·,·
Cc1ccc(C(=O)N(C)Cc2nc3ccccc3c(=O)[nH]2)cc1NC(=O)c1ccco1,i,·,·,·,·,·
CCN1CCN(c2cc(N3CCN(C(=O)c4ccco4)CC3)c3c4c(onc24)-c2ccccc2C3=O)CC1,i,-1.9,i,i,-10,8*
CC(C)N1CCc2c(sc(NC(=O)c3nc4ccccc4s3)c2C(N)=O)C1,i,-1.1,i,i,-8,i
COc1ccc(NC(=O)CN(C)C(=O)c2ccc3c(c2)S(=O)(=O)N=C2CCCCCN23)cc1,i,0.7,i,i,-5,i
Cc1ccc(C(=O)N2CCN(S(=O)(=O)c3cc(Br)ccc3Br)CC2)o1,i,-0.07,i,i,-8,i
CN(c1ccc(O)cc1)S(=O)(=O)c1ccc2ccccc2c1,i,-5.9*,i,i,-12,i
CCOC(=O)C(Cc1ccc(O)c([N+](=O)[O-])c1)N1C(=O)c2ccccc2C1=O (stereo not given),i,·,·,·,·,·
Cc1ccc(S(=O)(=O)Nc2nc(-c3ccccc3)cs2)cc1,i,-0.63,i,i,-11,i
O=C(O)CN1C(=O)/C(=C\c2cn(CC(=O)N3CCOCC3)c3ccccc23)SC1=S,i,-7.7,i,i,-15,6*
Cc1cccc2c(C(=O)O)cc(-c3cccnc3)nc12,i,-2.9,i,i,-5,i
Fc1cccc2sc(Nc3nnc(-c4ccco4)o3)nc12,i,0.26,21*,i,13*,i
SMILES,KCNK3 inh,Kir21 inh,KCNQ1 pot,KCNK9 inh,hERG protect,KCNQ1 block
COc1ccccc1C(CNC(=O)CNC(=O)c1cccc(Cl)c1)N1CCCC1 (stereo not given),i,·,·,·,·,·
CCc1ccc(/C=N/NC(=O)c2cc(-c3ccccc3OC)nc3ccccc23)s1,i,-1.2,i,i,-10,6*
Cc1onc(-c2ccccc2Cl)c1C(=O)NC(=S)Nc1ccccc1F,i,-0.91,i,i,1,i
CC(C)(C)C(=O)C(C(c1ccccc1)N1CCOCC1)N1CCOCC1 (stereo not given),i,·,·,·,·,·
O=C(c1ccco1)N1CCC(c2nc3c(nnn3Cc3c(Cl)cccc3Cl)c(=O)[nH]2)CC1,i,1.5,i,i,-5,i
O=C(OCc1nnc(-c2ccccc2)o1)c1ccc(Cl)cc1,i,0,i,i,-10,i
C=CCN(c1ccccc1)S(=O)(=O)c1cccc(C(=O)Nc2ncccc2O)c1,i,-0.17,i,i,-7,i
Cc1cc(C)n(-c2ccc(C(=O)NCc3ccc(F)cc3)cc2)n1,i,-9.9*,i,i,-12,i
CCCCn1nc(C(=O)Nc2ccccc2N2CCCC2)c2ccccc2c1=O,-8.7*,·,·,·,·,·
C/C(=N\NC(=O)c1cccc(F)c1)c1ccc(Br)s1,i,-0.01,11*,i,-6,i
Cc1nnc(SCC(=O)N2CCC(c3noc4ccc(F)cc34)CC2)s1,i,0.48,i,i,-11,i
COc1cc2c(cc1OC)C1=CC(=O)C(=O)N1C(C)(C)C2,i,-0.77,i,i,-11,12*
COc1ccc(-c2cc(-c3ccccc3)nc(NN)n2)cc1OC,i,-1.7,i,i,-10,i
Cc1c(Br)c([N+](=O)[O-])nn1C(C)C(=O)Nc1ccc2c(c1)OCO2 (stereo not given),i,1.5,i,i,-6,i
CCOc1ccc2nc(/N=C/c3nc(-c4ccc(Br)cc4)oc3O)sc2c1,i,0.9,25*,i,6.7*,i
CC1CCCN(C(=O)c2ccc(OC3CCN(CCc4ccccc4)CC3)cc2)C1 (stereo not given),i,-4.5*,i,i,-7,i
CCn1nc(C(=O)N[C@@H](CCSC)c2nc3ccccc3[nH]2)c2ccccc2c1=O,i,2.4,i,i,-18,i
COc1ccc(CNC(=O)Cc2cn(C)c3ccccc23)c(OC)c1,i,-4.3*,i,i,-8,i
Cc1cc(S(=O)(=O)NCC(C)C)ccc1OCC(=O)NCC1CCCO1 (stereo not given),i,1.9,i,i,-7,i
Cc1nc(SCC(=O)NCC2CCCO2)c2c3c(sc2n1)CCCC3 (stereo not given),i,-0.39,13*,i,15*,i
CCCCC(=O)Oc1ccccc1C1SCc2cc(C)c(C)cc2CS1,i,-0.14,i,i,-9,i
